Drawing on ChEMBL document CHEMBL3797084, “Design and evaluation of novel oxadiazole derivatives as potential prostate cancer agents” (Bioorg Med Chem Lett, 2016), this text covers IC50, Activity and viability for 7 compounds.

The nature of assay [1]: Cytotoxicity against human PC3 cells assessed as growth inhibition after 24 hrs by sulforhodamine B assay. To be noted: PC-3, 24 h. It counts as functional, cell-based. In outline:
(§1)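 LNCaP and PC-3 were kept as monolayers in RPMI with 10% heat-inactivated FBS and penicillin/streptomycin at 37 °C in 5% CO2. Cells were seeded, left overnight, then treated at various concentrations in triplicate wells for 24 h. They were fixed with 10% TCA for 1 h at 4 °C and stained 10 min with 0.4% SRB in 1% acetic acid. Bound dye was solubilized in Tris-HCl and read at 564 nm. IC50 came from a Boltzmann sigmoidal nonlinear fit, as the mean of at least three experiments.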
(In general: Sulforhodamine B stains cellular protein and so reports cell mass.)

In the next assay the test system is LNCaP. The assay is described as follows: Cytotoxicity against human LNCAP cells assessed as growth inhibition after 24 hrs by sulforhodamine B assay. It counts as functional, cell-based. In outline: as §1
For assay [2], the system named is PC-3. The assay can be described thus: Induction of apoptosis in human PC3 cells assessed as necrotic cells at 0.2 uM after 48 hrs by propidium iodide staining-based flow cytometry (reference value: 0.4%). It counts as functional. A general note: In flow cytometry, cells or beads pass a laser one at a time.
Assay [3] can be described thus: Cell cycle arrest in human PC3 cells assessed as accumulation at G2/M phase at 0.2 uM after 48 hrs by propidium iodide staining-based flow cytometry (reference value: 25.1%). The settings on record: PC-3. It counts as functional.
For assay [4], the system named is PC-3. The assay is described as follows: Induction of apoptosis in human PC3 cells assessed as viable cells at 0.2 uM after 48 hrs by propidium iodide staining-based flow cytometry (reference value: 91%). It counts as functional. To be noted: PC-3, 48 h, read-out: Activity.
In assay [5] the test system is PC-3. The assay is described as follows: Induction of apoptosis in human PC3 cells assessed as late apoptotic cells at 0.2 uM after 48 hrs by propidium iodide staining-based flow cytometry (reference value: 4.2%). It counts as functional.
Assay [6] in a line: Cell cycle arrest in human PC3 cells assessed as accumulation at S phase at 0.2 uM after 48 hrs by propidium iodide staining-based flow cytometry (reference value: 6.9%). To be noted: PC-3. It counts as functional.
Assay [7] can be described thus: Cell cycle arrest in human PC3 cells assessed as accumulation at G0/G1 phase at 0.2 uM after 48 hrs by propidium iodide staining-based flow cytometry (reference value: 58%). It counts as functional. To be noted: PC-3.
Assay [8] concerns PC-3. The assay can be described thus: Induction of apoptosis in human PC3 cells assessed as early apoptotic cells at 0.2 uM after 48 hrs by propidium iodide staining-based flow cytometry (reference value: 4.4%). It counts as functional.
Assay [9] is described as follows: Cell cycle arrest in human PC3 cells assessed as accumulation at sub G0/G1 phase at 0.2 uM after 48 hrs by propidium iodide staining-based flow cytometry (reference value: 1.6%). It counts as functional. To be noted: PC-3.

pIC50: −log10 of the molar value.

For orientation: pIC50 means −log10 of the IC50, conventionally taken in molar units. Turning to `O=c1[nH]cc(F)c(=O)[nH]1` [FLUOROURACIL], the negative logarithm of the IC50 (pIC50) (in assay [1]; with LNCaP) was 7.52 each time.

On to `O=C(Nc1nnc(-c2ccccc2)o1)c1ccc2ccccc2c1`, for which the negative-log IC50 (pIC50) in [1] was 4.59; in the assay on LNCaP it was 4.49.

Take `O=C(Nc1nnc(-c2ccc3ccccc3c2)o1)c1ccc(C(F)(F)F)cc1`: the pIC50 is 4.96 in assay [1] and 5.18 with LNCaP.

For `O=C(Nc1nnc(-c2ccccc2)o1)c1ccccc1`, the Activity in the assay on PC-3 [2] came out at 21.3%; in assay [3] it was 21.2%; in the assay with PC-3 [5] it was 15.8%; in assay [6], 9%; in [7], 50.8%; with PC-3 [8], 13.2%. Moreover, the Activity in [9] was determined as 12.1%. In addition, the pIC50 in assay [1] is 6.66; in the assay on LNCaP, 5.88. Also, the viability at 0.2 µM in the assay on PC-3 [4] amounted to 49.7%.

With `O=S(=O)(Nc1nnc(-c2ccc(C(F)(F)F)cc2)o1)c1ccccc1`, the negative-log IC50 (pIC50) in [1] is 5.08; in the assay with LNCaP it was 5.60.

On to `O=S(=O)(Nc1nnc(-c2ccc(C(F)(F)F)cc2)o1)c1ccc2ccccc2c1`, for which the figures for the pIC50 (in assay [1]; with LNCaP) were 4.65 and 5.41, respectively.

Turning to `O=S(=O)(Nc1nnc(-c2ccc3ccccc3c2)o1)c1ccc2ccccc2c1`, the negative logarithm of the IC50 (pIC50) in [1] was 4.32; in the assay on LNCaP, 5.49.
